Yeast growth tox – Compounds toxic to wild-type S. cerevisiae growth | 0.3% of 30,000 active | A595 turbidity, 16 h | growth inhibition, % at 25 µM (by protocol);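 active = mutant and wild-type yeast strains alike exhibit over 30% growth inhibition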;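 note: 0% = untreated cell controls and 100% = YPD media blanks without cells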
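system = S. cerevisiae wild-type or eIF2Bepsilon-R284H mutant strain | buffer or medium = YPD medium | dosing = one dose, 25 µM compound, 0.2% DMSO | schedule = 16 h at 30 °C | measured by = A595 turbidity | evaluation = growth inhibition (%) versus cell controls and blanks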
eIF2B yeast act – eIF2B (yeast) activity modulation. S. cerevisiae eIF2B-epsilon R284H, GCN4-lacZ luminescence. inhibition, % at 25 µM (by protocol). 0.91% of 27,000 active. AID 688;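 active = mutant luminescence inhibited past about 50% while wild type luminescence and mutant growth stay under set limits, limit read from the data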
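material = yeast eIF2B-epsilon R284H mutant carrying GCN4–beta-galactosidase fusion | schedule = 16 h growth with compound at 30 °C, 90 min Beta-Glo step | measured by = luminescence and A595 | compound dosing = one concentration, 25 µM, 0.25% DMSO | read-out basis = % inhibition of reporter signal and growth versus controls | buffer or medium = YPD medium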
The depositor's hits bear a star. Shown are actives, neighbours in structure and some others; about 1.1% of the full set was active somewhere.

COc1ccc(S(=O)(=O)N(CCCN2CCOCC2)Cc2cccc3ccccc23)cc1 was read as Yeast growth tox 2.8 and eIF2B yeast act 2.8.
Screening CCN(C(=O)COC(=O)c1[nH]c(C)c(C(C)=O)c1C)C1CCS(=O)(=O)C1 (stereo unspecified) returned Yeast growth tox -4.0 and eIF2B yeast act -3.2.
CC(=O)OC(C(=O)NCc1ccc(F)cc1)c1ccccn1 (stereo unspecified) was read as Yeast growth tox 2.8 and eIF2B yeast act -43.5.
CCC(C)N(C(=O)COC(=O)c1[nH]c(C)c(C(C)=O)c1C)C1CCS(=O)(=O)C1 (stereo unspecified) was read as Yeast growth tox -0.9 and eIF2B yeast act 54.5*.
For CC12CC(c3ccccc3O1)C(C(=O)NCc1ccccc1)C(=O)N2 (stereo unspecified) the results were Yeast growth tox -7.3.
For CC1=C(C)/C(=N\OS(=O)(=O)c2ccccc2)C=CC1=O the results were Yeast growth tox 99.6* and eIF2B yeast act 89.3.
For Cc1ccc(NS(=O)(=O)c2ccc(OCC(=O)N3CCOCC3)cc2)cc1 the results were Yeast growth tox 9.2 and eIF2B yeast act 22.2.
For CCCOc1ccc(CC(=O)NCC2(c3ccccc3)CCOCC2)cc1OC the results were Yeast growth tox 17.9 and eIF2B yeast act 12.2.
Screening CCOC(=O)CC1=NC(=O)CS1 returned Yeast growth tox 2.6 and eIF2B yeast act 63.9*.
Screening COc1ccccc1-n1c(SCC(=O)Nc2cccc3ccccc23)nc(O)cc1=O returned Yeast growth tox 21.7.
Screening CN(C)c1ccc(/C=C2\C(=O)N(c3ccc([N+](=O)[O-])cc3)N=C2N2CCOCC2)cc1 returned Yeast growth tox -10.0 and eIF2B yeast act -20.8.
Cn1c(N)c(C(=O)COC(=O)C2(c3ccc(Cl)cc3)CCCC2)c(=O)n(C)c1=O was read as Yeast growth tox -1.4 and eIF2B yeast act 6.5.
Screening Cc1cc(C)nc(SCC(=O)Oc2ccc3oc(=O)cc(C)c3c2)n1 returned Yeast growth tox 3.4 and eIF2B yeast act 21.7.
Screening Cc1cc(NC(=O)CSc2nnc3c(C)cc4cc5c(cc4n23)OCO5)no1 returned Yeast growth tox -34.9 and eIF2B yeast act 29.2.
For O=C1CC(O)(C(F)(F)F)Oc2c1ccc1ccccc21 (stereo unspecified) the results were Yeast growth tox 2.0 and eIF2B yeast act 45.6.
Screening COCCNC(=O)COc1ccc(Oc2ccccc2)cc1 returned Yeast growth tox 33.8 and eIF2B yeast act 12.7.
CCOC(=O)CSc1nc2sc3c(c2c(=O)[nH]1)CCCC3 was read as Yeast growth tox -43.8 and eIF2B yeast act 50.1*.
COC(=O)c1ccccc1NC(=O)CSc1nc(-c2ccco2)cc(C(F)(F)F)n1 was read as Yeast growth tox -5.1 and eIF2B yeast act 65.6*.
For Oc1ccccc1-c1cc(-c2ccc3c(c2)OCCO3)n[nH]1 the results were eIF2B yeast act 51.0*.
For CNC(=O)CC1C(=O)N(C)C(=S)N1NC(=O)c1ccc(Cl)cc1 (stereo unspecified) the results were Yeast growth tox 12.3.
